Measurements: ChEMBL document CHEMBL1122724, “Synthesis and kinetic studies of protease substrates containing the 1-methyl-6-aminoquinolinium ion as a fluorogenic leaving group” (J Med Chem, 1984)
Values belong to the molecule of their own block, whether it stands above or below them.

How the values were obtained:
[1] = target: Chymotrypsinogen B (Homo sapiens) (UniProt P17538); experiment: (§1) Ratio of Kcat to Km of the compound; details: Sus scrofa
[2] = target: Chymotrypsinogen B (Homo sapiens) (UniProt P17538); experiment: Kinetic constant was determined from the initial rates of enzymatic hydrolysis by the Lineweaver-Burke method against alpha-chymotrypsin enzyme at a concentration of 2.0 uM; details: Sus scrofa
How it was run: (§2)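 Chymotrypsin assayed in 50 mM Tris-HCl pH 8.0 with 10 mM CaCl2 at 25 °C. Active enzyme was titrated with 2-nitro-4-carboxyphenyl diphenylcarbamate. Product release was followed fluorimetrically, with excitation 410 nm and emission 550 nm for MAQ+, and 355/550 nm for 6-AQ. Constants were taken from initial hydrolysis rates by Lineweaver–Burk plots.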

[3] = target: Serine protease 1 (Homo sapiens) (UniProt P07477); experiment: as §1; details: Sus scrofa
[4] = target: Serine protease 1 (Homo sapiens) (UniProt P07477); experiment: Kinetic constant was determined from the initial rates of enzymatic hydrolysis by the Lineweaver-Burke method against trypsin enzyme at a concentration of 1.0 uM; details: Sus scrofa
How it was run: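 Trypsin, active-site titrated with p-nitrophenyl p-guanidinobenzoate, was used in 46 mM Tris-HCl pH 8.1 containing 11 mM CaCl2 at 25 °C. Hydrolysis was monitored by fluorescence, with excitation/emission 410/550 nm for MAQ+ and 355/550 nm for 6-AQ. Initial rates were fitted by the Lineweaver–Burk method.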

[5] = as §1
[6] = target: Pancreatic elastase (Sus scrofa) (UniProt P08419+P00772); experiment: (§3) Kinetic constant was determined from the initial rates of enzymatic hydrolysis by the Lineweaver-Burke method against elastase at a concentration of 1.4 uM; assay type: protein assay
How it was run: (§4)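 Porcine pancreatic elastase assayed in 67 mM Tris-HCl pH 8.8 at 37 °C in a thermostatted cuvette. Specific activity was checked with orcein-elastin before each experiment. Leaving-group fluorescence was read at 410/550 nm (MAQ+) or 355/550 nm (6-AQ). Kinetic constants came from initial rates by Lineweaver–Burk analysis.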

[7] = test system: C[n+]1cccc2cc(NC(=O)[C@H](Cc3ccccc3)NC(=O)OCc3ccccc3)ccc21; experiment: Kinetic constant was determined from the initial rates of enzymatic hydrolysis by the Lineweaver-Burke method against chymotrypsin enzyme at a concentration of 2.0 uM; details: Sus scrofa; how it was run: as §2
[8] = test system: C[C@H](NC(=O)CCC(=O)O)C(=O)N[C@@H](C)C(=O)N[C@@H](C)C(=O)Nc1ccc2ncccc2c1; experiment: as §3; assay type: protein assay; how it was run: as §4
[9] = test system: C[C@H](NC(=O)OCc1ccccc1)C(=O)N[C@@H](C)C(=O)Nc1ccc2c(ccc[n+]2C)c1; experiment: as §3; assay type: protein assay; how it was run: as §4
[10] = test system: C[C@H](NC(=O)OCc1ccccc1)C(=O)N[C@@H](C)C(=O)N[C@@H](C)C(=O)Nc1ccc2c(ccc[n+]2C)c1; experiment: as §3; assay type: protein assay; how it was run: as §4

Sequence of Chymotrypsinogen B (Homo sapiens) (P17538 34-164 limits assumed, other chains not shown): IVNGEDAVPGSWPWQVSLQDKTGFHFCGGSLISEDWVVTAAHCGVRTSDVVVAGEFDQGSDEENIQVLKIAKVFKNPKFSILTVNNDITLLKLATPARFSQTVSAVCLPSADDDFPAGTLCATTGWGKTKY
Sequence of Chymotrypsinogen B (Homo sapiens) (P17538 167-263 limits assumed, other chains not shown): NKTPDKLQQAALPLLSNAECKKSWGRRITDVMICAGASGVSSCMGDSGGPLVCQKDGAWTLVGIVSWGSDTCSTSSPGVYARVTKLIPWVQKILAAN
Sequence of Serine protease 1 (Homo sapiens) (P07477 whole entry): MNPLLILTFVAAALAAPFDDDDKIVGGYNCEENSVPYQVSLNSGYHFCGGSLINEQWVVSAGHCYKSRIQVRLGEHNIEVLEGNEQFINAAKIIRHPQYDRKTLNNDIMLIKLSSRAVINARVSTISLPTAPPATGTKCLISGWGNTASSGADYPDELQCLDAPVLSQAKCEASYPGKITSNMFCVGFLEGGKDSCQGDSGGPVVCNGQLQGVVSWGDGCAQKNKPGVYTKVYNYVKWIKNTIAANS
Sequence of Pancreatic elastase (Sus scrofa) (from UniProt P08419+P00772) (P00772 whole entry, looked up): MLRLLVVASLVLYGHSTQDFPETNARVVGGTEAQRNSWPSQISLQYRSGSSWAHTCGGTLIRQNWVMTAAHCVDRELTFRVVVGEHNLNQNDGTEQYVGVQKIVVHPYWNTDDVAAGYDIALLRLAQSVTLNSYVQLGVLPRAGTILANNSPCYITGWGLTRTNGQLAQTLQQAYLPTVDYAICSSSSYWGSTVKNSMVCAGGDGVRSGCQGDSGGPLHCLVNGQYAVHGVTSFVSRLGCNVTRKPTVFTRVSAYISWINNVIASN
Sequence of Pancreatic elastase (Sus scrofa) (from UniProt P08419+P00772) (P08419 whole entry, looked up): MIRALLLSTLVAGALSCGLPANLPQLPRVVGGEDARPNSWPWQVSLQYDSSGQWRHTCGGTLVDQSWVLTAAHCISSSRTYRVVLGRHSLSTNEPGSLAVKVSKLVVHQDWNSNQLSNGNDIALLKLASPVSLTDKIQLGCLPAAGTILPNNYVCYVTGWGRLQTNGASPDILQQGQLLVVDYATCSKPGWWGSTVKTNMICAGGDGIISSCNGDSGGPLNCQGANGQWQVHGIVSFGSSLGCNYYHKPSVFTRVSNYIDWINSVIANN

Ratio [1]: 2220 M⁻¹ s⁻¹
k cat [2]: 0.4 s⁻¹
Molecule: C[n+]1cccc2cc(NC(=O)[C@H](Cc3ccccc3)NC(=O)OCc3ccccc3)ccc21

Ratio [1]: 79 M⁻¹ s⁻¹
k cat [2]: 0.14 s⁻¹
Molecule: O=C(O)CCCC(=O)N[C@@H](Cc1ccccc1)C(=O)Nc1ccc2ncccc2c1

Ratio [3]: 636 M⁻¹ s⁻¹
k cat [4]: 0.14 s⁻¹
Molecule: C[n+]1cccc2cc(NC(=O)C(CCCN=C(N)N)NC(=O)c3ccccc3)ccc21 (stereo not drawn)

Ratio [5]: 3400 M⁻¹ s⁻¹
k cat [6]: 1.7 s⁻¹
Molecule: C[C@H](NC(=O)CCC(=O)O)C(=O)N[C@@H](C)C(=O)N[C@@H](C)C(=O)Nc1ccc2ncccc2c1

Molecule: Chymotrypsinogen A (Bos taurus) (from UniProt P00766)
Km [7]: 180 µM

Ratio [5]: 10 M⁻¹ s⁻¹
k cat [6]: 0.043 s⁻¹
Molecule: C[C@H](NC(=O)OCc1ccccc1)C(=O)N[C@@H](C)C(=O)Nc1ccc2c(ccc[n+]2C)c1

Ratio [5]: 4740 M⁻¹ s⁻¹
k cat [6]: 1.09 s⁻¹
Molecule: C[C@H](NC(=O)OCc1ccccc1)C(=O)N[C@@H](C)C(=O)N[C@@H](C)C(=O)Nc1ccc2c(ccc[n+]2C)c1

Ratio [3]: 1500 M⁻¹ s⁻¹
k cat [4]: 0.6 s⁻¹
Molecule: N=C(N)NCCCC(NC(=O)c1ccccc1)C(=O)Nc1ccc2ncccc2c1 (stereo not drawn)

Molecule: Pancreatic elastase (Sus scrofa) (from UniProt P08419+P00772)
Km [8]: 500 µM
Km [9]: 4170 µM
Km [10]: 230 µM
